The record followed here is ChEMBL document CHEMBL1687745 (Antimicrob Agents Chemother, 2009).

In brackets after ≈: the same amount, converted by molar mass. Activity calls are given as the source filed them. No cut-off for these calls is given here.

The subject of series [1] is Bacillus subtilis. In words: Disruption of bacterial membrane permeability in Bacillus subtilis BD54 using DiSC3 fluorescent dye staining based fluorimetric assay. In kind it is functional, organism-based. The gist of the method: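 B. subtilis BD54 was grown in LB to OD600 0.4–0.5, washed and resuspended to OD600 0.1 in 5 mM HEPES pH 7.4 with 20 mM glucose. Cells were loaded with 1 µM DiSC3(5) for 10 min at room temperature, then 100 mM KCl was added. […] Fluorescence (ex 622/em 670 nm) was read after 5 min in eight wells per condition. DNP at 200 µg/ml served as positive control.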

Series [2] relates to Mycolicibacterium smegmatis. Briefly: Antimicrobial activity against Mycobacterium smegmatis 35798 by broth microdilution method. It counts as functional. In a few lines: (§1)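 Broth microdilution. Log-phase cultures (5 × 10^5 CFU/ml) seeded in 96-well plates with compound from 0 to 20 µM or 1% DMSO control. Incubated at 37°C for 16 to 20 h. Growth read as absorbance at 600 nm.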
For orientation: In broth dilution the organism is exposed to a series of concentrations in liquid medium.

Series [3] relates to Staphylococcus aureus. In words: Antimicrobial activity against Staphylococcus aureus ATCC 25923 by broth microdilution method. It counts as functional. The gist of the method:
as §1

Series [4] deals with Bacillus subtilis. In words: Inhibition of DNA synthesis in Bacillus subtilis BD54 at 5 X MIC by [3H]thymidine incorporation assay. It counts as functional, organism-based. The gist of the method:
(§2)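 Precursors were [methyl-3H]thymidine (DNA), [5-3H]uridine (RNA), L-[4,5-3H]leucine (protein) and N-acetyl-D-[1-3H]glucosamine (cell wall). Samples taken over time, precipitated with equal volume of ice-cold 20% TCA, filtered on glass fibre, and counted. cpm plotted against time.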
In general terms: Incorporation of labelled thymidine or its analogues reports DNA synthesis.

Series [5] deals with Enterococcus faecalis. In words: Antimicrobial activity against vancomycin-resistant Enterococcus faecalis ATCC 51575 by broth microdilution method. In kind it is functional.
The test system of series [6] is Pseudomonas aeruginosa. In words: Antimicrobial activity against Pseudomonas aeruginosa PAO1 by broth microdilution method. In kind it is functional. In a few lines:
as §1

Series [7] concerns Enterococcus faecium. Briefly: Antimicrobial activity against vancomycin-resistant Enterococcus faecium B42762 by broth microdilution method. In kind it is functional.
The test system of series [8] is Mycolicibacterium smegmatis. In words: Antimicrobial activity against Mycobacterium smegmatis 700009 by broth microdilution method. In kind it is functional. The gist of the method:
as §1

The test system of series [9] is Staphylococcus aureus. In words: Antimicrobial activity against methicillin-resistant Staphylococcus aureus 1094 by broth microdilution method. It counts as functional.
For series [10], the system named is Bacillus anthracis. In words: Inhibition of spore outgrowth in Bacillus anthracis Sterne spores assessed as reduction in bacterial CFU count at 0.1 ug/ml after 4 hrs relative to untreated control. In kind it is functional, organism-based.
The test system of series [11] is Bacillus subtilis. Briefly: Inhibition of cell wall synthesis in Bacillus subtilis BD54 at 5 X MIC by N-acetyl-D-[1-3H] glucosamine incorporation assay. It counts as functional. In a few lines:
as §2

Series [12] concerns Bacillus subtilis. Briefly: Inhibition of protein synthesis in Bacillus subtilis BD54 at 5 X MIC by L-[4,5-3H]leucine incorporation assay. It counts as functional, organism-based. The gist of the method: as §2
Series [13] has as its system Mycolicibacterium smegmatis. Briefly: Antimicrobial activity against Mycobacterium smegmatis 19420 by broth microdilution method. It counts as functional. In a few lines:
as §1

Series [14] concerns Klebsiella pneumoniae. In words: Antimicrobial activity against Klebsiella pneumoniae 5657 by broth microdilution method. In kind it is functional. The gist of the method: as §1
The test system of series [15] is Bacillus subtilis. Briefly: Inhibition of RNA synthesis in Bacillus subtilis BD54 at 5 X MIC by [5-3H]uridine incorporation assay. In kind it is functional. In a few lines: as §2
Series [16] deals with Bacillus subtilis. In words: Antimicrobial activity against Bacillus subtilis clinical isolate by broth microdilution method. It counts as functional.
Series [17] has as its system Burkholderia cepacia. In words: Antimicrobial activity against Burkholderia cepacia clinical isolate by broth microdilution method. It counts as functional. The gist of the method:
as §1

Series [18] deals with Bacillus anthracis. In words: Protection against Bacillus anthracis Sterne spores induced cell death in mouse J774A1 cells assessed as live viable cells at 10 uM by Sytox green dye staining assay relative to untreated control. In kind it is functional, J774.A1.
The test system of series [19] is Bacillus anthracis. In words: Antimicrobial activity against Bacillus anthracis Ames by broth microdilution method in presence of 10% fetal calf serum. In kind it is functional.
The test system of series [20] is Bacillus anthracis. Briefly: microbe, parasite or virus in culture. The following applies: Ames.
Series [21] has as its system Burkholderia pseudomallei. In words: Antimicrobial activity against Burkholderia pseudomallei DD503 by broth microdilution method. It counts as functional.
The subject of series [22] is Enterococcus faecalis. Briefly: Antimicrobial activity against Enterococcus faecalis 29212 clinical isolate by broth microdilution method. In kind it is functional.
The test system of series [23] is Bacillus licheniformis. In words: Antimicrobial activity against Bacillus licheniformis clinical isolate by broth microdilution method. It counts as functional.
Series [24] has as its system Bacillus anthracis. In words: microbe, parasite or virus in culture. The note with it: Ames. The source holds these as a separate data set.
Series [25] concerns Staphylococcus aureus. In words: Antimicrobial activity against methicillin-resistant Staphylococcus aureus clinical isolate by broth microdilution method. It counts as functional.
For series [26], the system named is Enterococcus faecalis. In words: Antimicrobial activity against Enterococcus faecalis clinical isolate by broth microdilution method. It counts as functional. In a few lines: as §1
The subject of series [27] is Escherichia coli. Briefly: Antimicrobial activity against Escherichia coli J53 clinical isolate by broth microdilution method. It counts as functional.
The test system of series [28] is Bacillus anthracis. Briefly: Antimicrobial activity against Bacillus anthracis Sterne vegetative cells by broth microdilution method. It counts as functional.
Series [29] in a line: Cytotoxicity against human HeLa cells after 3 days by MTS assay in presence of 10% fetal calf serum. In kind it is cell-based.
For series [30], the system named is Yersinia pestis. In words: Antimicrobial activity against Yersinia pestis by broth microdilution method. In kind it is functional.
Series [31] relates to Bacillus anthracis. Briefly: Antimicrobial activity against Bacillus anthracis Sterne spores by broth microdilution method. It counts as functional.
Series [32] relates to Brevibacillus brevis. In words: Antimicrobial activity against Bacillus brevis clinical isolate by broth microdilution method. In kind it is functional. The gist of the method:
as §1

In series [33] the test system is Priestia megaterium. Briefly: Antimicrobial activity against Bacillus megaterium clinical isolate by broth microdilution method. It counts as functional.
Series [34] concerns Bacillus pumilus. In words: Antimicrobial activity against Bacillus pumilus clinical isolate by broth microdilution method. It counts as functional. The gist of the method:
as §1

Series [35] relates to Bacillus anthracis. Briefly: Antimicrobial activity against Bacillus anthracis Vollum clinical isolate by broth microdilution method. In kind it is functional.
The subject of series [36] is Burkholderia thailandensis. Briefly: Antimicrobial activity against Burkholderia thailandensis by broth microdilution method. It counts as functional.
The subject of series [37] is Staphylococcus aureus. In words: Antimicrobial activity against Staphylococcus aureus by broth microdilution method. In kind it is functional. In a few lines: as §1
The subject of series [38] is Bacillus anthracis. Briefly: Inhibition of spore germination in Bacillus anthracis Sterne spores at MIC after 4 hrs. In kind it is functional, organism-based.
The subject of series [39] is Burkholderia mallei. In words: Antimicrobial activity against Burkholderia mallei ATCC 23344 by broth microdilution method. In kind it is functional.
For series [40], the system named is Bacillus anthracis. In words: Protection against Bacillus anthracis Sterne spores induced cell death in mouse J774A1 cells assessed as dead cells at 10 uM by Sytox green dye staining assay relative to untreated control. In kind it is functional, J774.A1.

As to `O=[N+]([O-])c1ccc(O)c([N+](=O)[O-])c1`, in series [1], the outcome was Active.
Consider `O=C(O)c1cn(C2CC2)c2cc(N3CCNCC3)c(F)cc2c1=O` [CIPROFLOXACIN], for which the MIC in series [2] was found to be 0.2 µg/mL (≈ 0.604 µM); in series [3], 0.3 µg/mL (≈ 0.905 µM); in series [5] it was 0.6 µg/mL (≈ 1.81 µM); in [6], 0.1 µg/mL (≈ 0.302 µM); in series [7], 20 µg/mL (≈ 60.4 µM); in series [8] it was 0.4 µg/mL (≈ 1.21 µM). For the same molecule, the MIC in [9] was determined as 5 µg/mL (≈ 15.1 µM); in series [13], 0.1 µg/mL (≈ 0.302 µM); in [14], 0.2 µg/mL (≈ 0.604 µM). The inhibition result in series [4], in series [10], in series [11], in [12] and in series [15] was “Active” in each case.
In the case of `c1cc2cc(-c3ccc4cc(-c5ccc6oc(C7=NCCN7)cc6c5)[nH]c4c3)[nH]c2cc1C1=NCCN1`, the MIC in series [16] was 0.4 µg/mL (≈ 0.825 µM); in [17], 22 µg/mL (≈ 45.4 µM); in series [19] it was 1.4 µg/mL; in [2] it was less than 0.1 µg/mL; in series [3] it was 0.3 µg/mL (≈ 0.619 µM); in series [5], 0.1 µg/mL (≈ 0.206 µM). Also, the MIC is 0.2 µg/mL (≈ 0.413 µM) in series [20]; more than 80 µg/mL in series [6]; more than 9.7 µg/mL in series [21]; 0.1 µg/mL (≈ 0.206 µM) in [22]; 1.4 µg/mL (≈ 2.89 µM) in [23]; 1.4 µg/mL (≈ 2.89 µM) in series [24]. Moreover, the MIC came out at 2.8 µg/mL (≈ 5.78 µM) in series [25]; 0.7 µg/mL (≈ 1.44 µM) in series [26]; 1.4 µg/mL (≈ 2.89 µM) in [27]; 0.7 µg/mL (≈ 1.44 µM) in series [28]; 0.1 µg/mL (≈ 0.206 µM) in series [7]; 9.7 µg/mL (≈ 20 µM) in [30]. Further, the MIC was less than 0.1 µg/mL in series [8]; 0.5 µg/mL (≈ 1.03 µM) in [9]; 0.4 µg/mL (≈ 0.825 µM) in series [31]; 0.2 µg/mL (≈ 0.413 µM) in [32]; 0.4 µg/mL (≈ 0.825 µM) in series [33]; 0.1 µg/mL (≈ 0.206 µM) in series [13]. The MIC is 16 µg/mL (≈ 33 µM) in series [14]; 0.4 µg/mL (≈ 0.825 µM) in series [34]; 0.4 µg/mL (≈ 0.825 µM) in series [35]; 2.8 µg/mL (≈ 5.78 µM) in series [36]; 0.7 µg/mL (≈ 1.44 µM) in series [37]; more than 9.7 µg/mL in [39]. The Activity in [18] was determined as 75%; in series [40], 24%. Moreover, the inhibition result in series [4] is “Active”. The figures for the MBC in [20], in series [24] and in series [35] were 1.2 µg/mL (≈ 2.48 µM), 2.8 µg/mL (≈ 5.78 µM) and 0.4 µg/mL (≈ 0.825 µM), respectively. In series [29], the CC50 (commonly the concentration at which the toxic effect on the cells reaches its halfway point) at 72 h amounted to 17 µg/mL. Further, the “inhibition (INH)” value in series [11] and in series [15] was 40% each time. Also, the inhibition entry in series [38] was “inactive”.
